Assay results published in ChEMBL document CHEMBL1926565, “Synthesis, antiproliferative activities and telomerase inhibition evaluation of novel asymmetrical 1,2-disubstituted amidoanthraquinone derivatives” (Eur J Med Chem, 2012).
The source made the active and inactive calls. The rule behind the calls is not given here.

Legend:
[1] = target: Telomerase reverse transcriptase (Homo sapiens) (UniProt O14746); test: Residual activity of human TERT in H1299 cells at 10 uM after 24 hrs by SEAP reporter gene assay
[2] = Growth of human H1299 cells at 100 uM 48 hrs by MTT assay; details: NCI-H1299, 48 h
[3] = target: Telomerase reverse transcriptase (Homo sapiens) (UniProt O14746); test: Residual activity of human TERT in H1299 cells at 1 uM after 24 hrs by SEAP reporter gene assay
PC-3 = test: Cytotoxicity against human PC3 cells after 48 hrs by SRB assay; type: functional, cell-based; details: PC-3, 48 h
How it was run: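 PC-3 cells grown in RPMI1640 with 10% FBS at 37 °C, 5% CO₂. Seeded in medium with 5% FBS; after 24 h, one plate fixed with 10% TCA as T₀. Compound or 0.1% DMSO vehicle added for 48 h, then TCA fixation and 0.4% SRB in 1% acetic acid. Dye solubilized in 10 mM Trizma base, absorbance read at 515 nm. IC50 is the concentration giving 50% reduction of the protein gain in controls.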

[4] = Growth of human H1299 cells at 10 uM after 48 hrs by MTT assay; details: NCI-H1299, 48 h
[5] = target: Telomerase reverse transcriptase (Homo sapiens) (UniProt O14746); test: Residual activity of human TERT in H1299 cells at 100 uM after 24 hrs by SEAP reporter gene assay
[6] = Growth of human H1299 cells at 1 uM after 48 hrs by MTT assay; details: NCI-H1299, 48 h
[7] = target: Telomerase reverse transcriptase (Homo sapiens) (UniProt O14746); test: Inhibition of telomerase activity in human H1299 cell free extract at 10 uM by modified TRAP assay
How it was run: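 TRAP assay using total cell lysate from H1299 lung cancer cells as the telomerase source, with protein measured against BSA standards. Compounds tested at 10 µM. Controls were lysate without inhibitor (positive) and RNase A-treated extract without inhibitor (negative).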

Telomerase reverse transcriptase (Homo sapiens), sequence (O14746 whole entry): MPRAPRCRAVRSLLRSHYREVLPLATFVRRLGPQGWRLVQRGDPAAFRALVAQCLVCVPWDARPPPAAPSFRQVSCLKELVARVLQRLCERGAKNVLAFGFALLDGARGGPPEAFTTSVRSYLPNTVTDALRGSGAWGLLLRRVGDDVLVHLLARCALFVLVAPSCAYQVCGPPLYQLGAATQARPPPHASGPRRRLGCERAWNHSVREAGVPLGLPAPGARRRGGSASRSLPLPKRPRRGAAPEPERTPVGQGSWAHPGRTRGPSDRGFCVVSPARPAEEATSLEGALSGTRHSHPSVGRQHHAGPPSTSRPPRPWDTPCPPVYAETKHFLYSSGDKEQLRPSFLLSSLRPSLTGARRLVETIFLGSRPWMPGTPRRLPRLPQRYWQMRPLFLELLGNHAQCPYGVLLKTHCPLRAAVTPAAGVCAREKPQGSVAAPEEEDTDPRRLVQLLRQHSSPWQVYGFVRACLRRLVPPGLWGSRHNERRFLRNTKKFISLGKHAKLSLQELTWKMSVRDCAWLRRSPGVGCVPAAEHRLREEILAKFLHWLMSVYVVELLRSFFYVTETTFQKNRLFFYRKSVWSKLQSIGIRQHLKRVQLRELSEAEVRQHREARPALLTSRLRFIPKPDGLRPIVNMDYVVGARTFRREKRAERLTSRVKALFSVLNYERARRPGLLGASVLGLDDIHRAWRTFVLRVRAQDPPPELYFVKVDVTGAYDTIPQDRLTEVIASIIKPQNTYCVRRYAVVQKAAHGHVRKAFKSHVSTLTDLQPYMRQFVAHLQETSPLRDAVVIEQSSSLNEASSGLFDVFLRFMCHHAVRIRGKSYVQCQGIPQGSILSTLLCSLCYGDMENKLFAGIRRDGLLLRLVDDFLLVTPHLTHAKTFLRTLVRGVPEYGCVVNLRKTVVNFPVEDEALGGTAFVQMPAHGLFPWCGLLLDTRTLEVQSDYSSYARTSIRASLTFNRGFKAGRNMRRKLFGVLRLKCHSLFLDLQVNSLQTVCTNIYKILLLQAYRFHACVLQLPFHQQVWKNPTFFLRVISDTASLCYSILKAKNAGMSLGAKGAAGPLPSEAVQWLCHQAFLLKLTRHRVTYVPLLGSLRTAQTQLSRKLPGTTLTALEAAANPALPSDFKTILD

Row | SMILES | residual activity [1] [%] | residual activity [3] [%] | residual activity [5] [%] | inhibition [7] | growth, % of control at 100 µM [2] [%] | IC50 (PC-3) [µM] | growth, % of control at 10 µM [4] [%] | growth, % of control at 1 µM [6] [%]
1 | O=C(CCl)Nc1ccc2c(c1NC(=O)c1cccc(F)c1)C(=O)c1ccccc1C2=O | 1 | 26 | 0 | inactive | 1 | 3.48 | 8 | 18
2 | O=C(CCl)Nc1ccc2c(c1NC(=O)c1ccccc1)C(=O)c1ccccc1C2=O | 94 | 96 | 15 | inactive | 5 | 0.95 | 83 | 101
3 | O=C(CCl)Nc1ccc2c(c1NC(=O)c1cccc(C(F)(F)F)c1)C(=O)c1ccccc1C2=O | 4 | 99 | 0 | inactive | 3 | 5.68 | 5 | 94
4 | Cc1ccc(C(=O)Nc2c(NC(=O)CN(C)CC3OCCO3)ccc3c2C(=O)c2ccccc2C3=O)cc1 | 76 | 100 | 10 | inactive | 3 | 1.46 | 88 | 104
5 | Cc1ccc(C(=O)Nc2c(NC(=O)CN3CCN(CCO)CC3)ccc3c2C(=O)c2ccccc2C3=O)cc1 | 8 | 76 | 0 | inactive | 0 | 2.07 | 44 | 71
6 | O=C(CCl)Nc1ccc2c(c1NC(=O)c1ccccc1C(F)(F)F)C(=O)c1ccccc1C2=O | 4 | 93 | 2 | inactive | 0 | 3.42 | 3 | 93
7 | Cc1ccc(C(=O)Nc2c(NC(=O)CN3CCN(c4ccccn4)CC3)ccc3c2C(=O)c2ccccc2C3=O)cc1 | 64 | 97 | 9 | inactive | 6 | > 20 | 100 | 105
8 | Cc1ccc(C(=O)Nc2c(NC(=O)CN3CCSCC3)ccc3c2C(=O)c2ccccc2C3=O)cc1 | 72 | 88 | 12 | inactive | 20 | 19.1 | 69 | 85
9 | Cc1ccc(C(=O)Nc2c(NC(=O)CN(C)C)ccc3c2C(=O)c2ccccc2C3=O)cc1 | 78 | 99 | 9 | inactive | 0 | 3.92 | 88 | 106
10 | COc1cccc2c1C(=O)c1c(O)c3c(c(O)c1C2=O)C[C@@](O)(C(=O)CO)C[C@@H]3O[C@H]1C[C@H](N)[C@H](O)[C@H](C)O1 [DOXORUBICIN] |  |  |  |  |  | 0.25 |  | 
11 | O=C1c2c(O)ccc(O)c2C(=O)c2c(NCCNCCO)ccc(NCCNCCO)c21 [MITOXANTRONE] |  |  |  |  |  | 0.29 |  | 
12 | Cc1ccc(C(=O)Nc2c(NC(=O)CN3CCN(c4ccccc4)CC3)ccc3c2C(=O)c2ccccc2C3=O)cc1 | 88 | 93 | 15 | inactive | 23 | > 20 | 76 | 80
13 | O=C(CCl)Nc1ccc2c(c1NC(=O)c1ccccc1F)C(=O)c1ccccc1C2=O | 5 | 105 | 2 | inactive | 0 | > 20 | 2 | 78
14 | O=C(CCl)Nc1ccc2c(c1NC(=O)c1ccc(Cl)cc1)C(=O)c1ccccc1C2=O | 6 | 98 | 4 | inactive | 4 | > 20 | 5 | 92
15 | O=C(CCl)Nc1ccc2c(c1NC(=O)c1ccc(F)cc1)C(=O)c1ccccc1C2=O | 2 | 11 | 0 | inactive | 0 | 3.14 | 4 | 10
16 | Cc1ccc(C(=O)Nc2c(NC(=O)CN(C)CCc3ccccn3)ccc3c2C(=O)c2ccccc2C3=O)cc1 | 11 | 94 | 22 | inactive | 1 | 6.68 | 46 | 90
17 | Cc1ccc(C(=O)Nc2c(NC(=O)CN3CCOCC3)ccc3c2C(=O)c2ccccc2C3=O)cc1 | 54 | 98 | 3 | inactive | 15 | > 20 | 56 | 81
18 | Cc1ccc(C(=O)Nc2c(NC(=O)CN3CCCCC3)ccc3c2C(=O)c2ccccc2C3=O)cc1 | 70 | 85 | 8 | inactive | 10 | > 20 | 70 | 86

Second part, led by results:

Row | residual activity [1] [%] | residual activity [3] [%] | residual activity [5] [%] | inhibition [7] | SMILES | growth, % of control at 100 µM [2] [%] | IC50 (PC-3) [µM] | growth, % of control at 10 µM [4] [%] | growth, % of control at 1 µM [6] [%]
19 | 92 | 113 | 15 | inactive | O=C(CCCCl)Nc1ccc2c(c1NC(=O)CCCCl)C(=O)c1ccccc1C2=O | 19 | 3.94 | 79 | 103
20 | 72 | 82 | 4 | inactive | O=C(CCl)Nc1ccc2c(c1NC(=O)COc1ccccc1)C(=O)c1ccccc1C2=O | 4 | > 20 | 66 | 101
21 | 4 | 92 | 1 | inactive | O=C(CCl)Nc1ccc2c(c1NC(=O)c1ccno1)C(=O)c1ccccc1C2=O | 0 | 3.78 | 3 | 105
22 | 97 | 108 | 30 | inactive | O=C(CCl)Nc1ccc2c(c1NC(=O)CCCCl)C(=O)c1ccccc1C2=O | 62 | 1.12 | 116 | 100
23 | 3 | 80 | 0 | inactive | O=C(CCl)Nc1ccc2c(c1NC(=O)CSc1ccccc1)C(=O)c1ccccc1C2=O | 0 | 5.39 | 5 | 88
24 | 2 | 84 | 2 | inactive | O=C(CCl)Nc1ccc2c(c1NC(=O)c1ccco1)C(=O)c1ccccc1C2=O | 2 | 2.44 | 0 | 80
25 | 13 | 15 | 13 | inactive | Nc1c(NC(=O)CCl)ccc2c1C(=O)c1ccccc1C2=O | 0 | 1.65 | 0 | 8
26 | 92 | 113 | 15 | inactive | O=C(CCl)Nc1ccc2c(c1NC(=O)CCCl)C(=O)c1ccccc1C2=O | 19 | 1.23 | 79 | 103
27 | 5 | 81 | 1 | inactive | O=C(CCl)Nc1ccc2c(c1NC(=O)c1ccccc1Cl)C(=O)c1ccccc1C2=O | 0 | 3.09 | 6 | 101
